# Experiments:
# [1] = tested on: Human immunodeficiency virus 1; experiment: Inhibition of 50% of the integrase-mediated catalysis of the V1/V2 substrate; type: functional
# MT2 = experiment: Inhibition of MT-2 cell growth by 5% or less over a 72 hr time period.; type: functional, Homo sapiens
# Summary of the method: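 Compounds dissolved in water, 95% ethanol or ethanol/DMSO, diluted in growth medium, filter-sterilized, 2-fold serial dilutions in triplicate. MT-2 cells (2 × 10^5) exposed 72 h at 37 °C; viability by neutral red dye uptake. CT5 = 5% growth inhibition (within 1 SD of untreated controls), taken from linear part of dose-response curve; reported as greater than top concentration when not reachable.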
# [2] = Therapeutic index (ratio of CT5 to ED50).; details: for selectivity ratio: read-out: TI
# [3] = tested on: Human immunodeficiency virus 1; experiment: Inhibition of HIV replication by 50%.; type: functional; details: read-out: ED50 (the source's name)
# [4] = tested on: Human immunodeficiency virus 1; experiment: Inhibition of 50% of the integrase-mediated catalysis of the Y-oligo substrate; type: functional
# [5] = tested on: Human immunodeficiency virus 1; experiment: Inhibition of 50% of the integrase-mediated catalysis of the V1/V2 substrate with 95% confidence interval; type: functional
# [6] = tested on: Human immunodeficiency virus 1; experiment: Inhibition of 50% of the integrase-mediated catalysis of the Y-oligo substrate with 95% confidence interval; type: functional
SMILES,IC50 [1] [µM],EC50 ([3]; Human immunodeficiency virus 1) [µM],IC50 [4] [µM],IC50 ([5]; Human immunodeficiency virus 1) [µM],IC50 ([6]; Human immunodeficiency virus 1) [µM],EC50 [3] [µM],IC50 [5] [µM],IC50 [6] [µM],CT5 (MT2) [µM],selectivity ratio [2],TI [2]
O=C(O)C(O)C(O)C(=O)O (stereo not drawn),> 25,> 1000,> 25,–,–,–,–,–,>1000,< 1,–
O=C(/C=C\c1ccc(O)c(O)c1)NC(COC(=O)/C=C/c1ccc(O)c(O)c1)C(=O)O (stereo not drawn),–,–,–,0.33,0.12,2.5,–,–,39,16,–
O=C(OC(C(=O)O)C(OC(=O)c1ccsc1)C(=O)O)c1ccsc1 (stereo not drawn),> 10,> 95,> 10,–,–,–,–,–,100,< 1,–
CC(CCC(=O)O)C1CC[C@H]2[C@@H]3[C@H](OC(=O)/C=C/c4ccc(O)c(O)c4)CC4C[C@H](OC(=O)/C=C/c5ccc(O)c(O)c5)CC[C@]4(C)[C@H]3C[C@H](OC(=O)/C=C/c3ccc(O)c(O)c3)[C@]12C (stereo partly drawn),–,> 140,–,0.97,0.75,–,–,–,11.4,< 1,–
O=C(OC(C(=O)O)C(OC(=O)c1cccs1)C(=O)O)c1cccs1 (stereo not drawn),> 10,> 190,> 10,–,–,–,–,–,>190,< 1,–
CC(=O)Oc1ccc(/C=C/C(=O)OC(C(=O)O)C(OC(=O)/C=C/c2ccc(OC(C)=O)c(OC(C)=O)c2)C(=O)O)cc1OC(C)=O (stereo not drawn),–,4,–,> 10,15.7,–,–,–,18.6,4.5,–
O=C(O)C(=C\c1ccc(O)c(O)c1)/C(=C/c1ccc(O)c(O)c1)C(=O)O,–,4.4,–,0.83,2.19,–,–,–,55,12,–
O=C(/C=C\c1ccc(O)c(O)c1)NC(CNC(=O)/C=C/c1ccc(O)c(O)c1)C(=O)O (stereo not drawn),–,35,–,0.83,0.57,–,–,–,35,1,–

# Continued, in another order:
IC50 [1] [µM],EC50 ([3]; Human immunodeficiency virus 1) [µM],IC50 [4] [µM],IC50 ([5]; Human immunodeficiency virus 1) [µM],IC50 ([6]; Human immunodeficiency virus 1) [µM],EC50 [3] [µM],IC50 [5] [µM],IC50 [6] [µM],SMILES,CT5 (MT2) [µM],selectivity ratio [2],TI [2]
–,49,–,> 10,2.84,–,–,–,NC(=O)C(Cc1ccc(O)c(O)c1)C(Cc1ccc(O)c(O)c1)C(=O)O (stereo not drawn),123,2.5,–
–,> 37,–,> 10,> 10,–,–,–,CCCCCCCCCCNC(=O)C(Cc1ccc(O)c(O)c1)C(Cc1ccc(O)c(O)c1)C(=O)O (stereo not drawn),34,< 1,–
–,2,–,0.37,0.19,–,–,–,O=C(/C=C/c1ccc(O)c(O)c1)NCC(OC(=O)/C=C\c1ccc(O)c(O)c1)C(=O)O (stereo not drawn),175,88,–
–,> 17,–,–,1.97,–,–,–,CC(CCC(=O)O)C1CC[C@H]2[C@@H]3CCC4C[C@H](OC(=O)/C=C/c5ccc(O)c(O)c5)CC[C@]4(C)[C@H]3C[C@H](OC(=O)/C=C/c3ccc(O)c(O)c3)[C@]12C (stereo partly drawn),6.4,< 1,–
–,186,–,> 10,5.27,–,–,–,CCN(CC)C(=O)C(Cc1ccc(O)c(O)c1)C(Cc1ccc(O)c(O)c1)C(=O)O (stereo not drawn),93,0.5,–
–,4.6,–,–,0.73,–,–,–,O=C(/C=C/c1ccc(O)c(O)c1)Nc1cc(NC(=O)/C=C/c2ccc(O)c(O)c2)cc(C(=O)O)c1,47,10,–
–,–,–,–,–,12.6,0.23,4.32,O=C(O)C(Cc1ccc(O)c(O)c1)C(Cc1ccc(O)c(O)c1)C(=O)O (stereo in doubt; 23b),76,–,6
–,–,–,0.44,2.78,1.9,–,–,O=C(O)C(Cc1ccc(O)c(O)c1)C(Cc1ccc(O)c(O)c1)C(=O)O (stereo in doubt; 24b),71,–,37

# From ChEMBL document CHEMBL1135546, “Dicaffeoyltartaric acid analogues inhibit human immunodeficiency virus type 1 (HIV-1) integrase and HIV-1 replication at nontoxic concentrations” (J Med Chem, 2002)
